Laboratory results reported in ChEMBL document CHEMBL1145047, “Design, synthesis, and evaluation of substituted phenylpropanoic acid derivatives as human peroxisome proliferator activated receptor activators. Discovery of potent and human peroxisome proliferator activated receptor alpha subtype-selective activators” (J Med Chem, 2003).

Columns and labels:
Assay type in all cases: functional
[1] = test system: Rattus norvegicus; assay: In vivo percent reduction on total cholesterol of the normal rat at 0.3 mg/kg
In short: (§1)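 Male Sprague-Dawley rats, 11 weeks old, fed standard chow and water ad libitum. Drug or vehicle suspended in 0.5% w/v arabic gum and given orally once daily at 0.3, 3 or 30 mg/kg; duration is 4 days in the methods and 5 days in the table. Plasma taken in the fed state. TG, FFA and total cholesterol measured enzymatically. HDL obtained by precipitation; LDL+VLDL = total minus HDL cholesterol. Values are mean percent reduction, N = 5 or 6.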

[2] = test system: Rattus norvegicus; assay: In vivo percent reduction on TG of the rat at 3 mg/kg after 5 days; in short: as §1
[3] = test system: Rattus norvegicus; assay: In vivo percent reduction on TG of the normal rat at 0.3 mg/kg; in short: as §1
[4] = test system: Rattus norvegicus; assay: In vivo percent reduction on FFA of the rat at 0.3 mg/kg after 5 days; in short: as §1
[5] = test system: Rattus norvegicus; assay: In vivo percent reduction on LDL+VLDL of the normal rat at 3 mg/kg; in short: as §1
[6] = test system: Rattus norvegicus; assay: In vivo percent reduction on FFA of the normal rat at 0.3 mg/kg; in short: as §1
[7] = test system: Rattus norvegicus; assay: In vivo percent reduction on total cholesterol of the rat at 30 mg/kg after 5 days; in short: as §1
[8] = test system: Rattus norvegicus; assay: In vivo percent reduction on TG of the rat at 0.3 mg/kg after 5 days; in short: as §1
[9] = test system: Rattus norvegicus; assay: In vivo percent reduction on total cholesterol of the rat at 3 mg/kg after 5 days; in short: as §1
[10] = test system: Rattus norvegicus; assay: In vivo percent reduction on TG of the rat at 30 mg/kg after 5 days; in short: as §1
[11] = test system: Rattus norvegicus; assay: In vivo percent reduction on LDL+VLDL of the normal rat at 0.3 mg/kg; in short: as §1
[12] = test system: Rattus norvegicus; assay: In vivo percent reduction on LDL+VLDL of the normal rat at 30 mg/kg; in short: as §1
[13] = test system: Rattus norvegicus; assay: In vivo percent reduction on FFA of the rat at 3 mg/kg after 5 days; in short: as §1
[14] = test system: Rattus norvegicus; assay: In vivo percent reduction on total cholesterol of the normal rat at 30 mg/kg; in short: as §1
[15] = test system: Rattus norvegicus; assay: In vivo percent reduction on total cholesterol of the normal rat at 3 mg/kg; in short: as §1
[16] = test system: Rattus norvegicus; assay: In vivo percent reduction on FFA of the normal rat at 3 mg/kg; in short: as §1
[17] = test system: Rattus norvegicus; assay: In vivo percent reduction on FFA of the normal rat at 30 mg/kg; in short: as §1
[18] = test system: Rattus norvegicus; assay: In vivo percent reduction on LDL+VLDL of the rat at 0.3 mg/kg after 5 days; in short: as §1
[19] = test system: Rattus norvegicus; assay: In vivo percent reduction on LDL+VLDL of the rat at 3 mg/kg after 5 days; in short: as §1
[20] = test system: Rattus norvegicus; assay: In vivo percent reduction on TG of the normal rat at 30 mg/kg; in short: as §1
[21] = test system: Rattus norvegicus; assay: In vivo percent reduction on TG of the normal rat at 3 mg/kg; in short: as §1
[22] = test system: Rattus norvegicus; assay: In vivo percent reduction on total cholesterol of the rat at 0.3 mg/kg after 5 days; in short: as §1
[23] = test system: Rattus norvegicus; assay: In vivo percent reduction on FFA of the rat at 30 mg/kg after 5 days; in short: as §1
[24] = test system: Rattus norvegicus; assay: In vivo percent reduction on LDL+VLDL of the rat at 30 mg/kg after 5 days; in short: as §1

## CC[C@@H](Cc1ccc(OC)c(C(=O)NCc2ccc(C(F)(F)F)cc2)c1)C(=O)O
[1]
  Reduction: 19%
[2]
  Reduction: 25%
[3]
  Reduction: -1%
[4]
  Reduction: 12%
[5]
  Reduction: 56%
[6]
  Reduction: 11%
[7]
  Reduction: 35%
[8]
  Reduction: 15%
[9]
  Reduction: 29%
[10]
  Reduction: 56%
[11]
  Reduction: 46%
[12]
  Reduction: 58%
[13]
  Reduction: 28%
[14]
  Reduction: 32%
[15]
  Reduction: 26%
[16]
  Reduction: 27%
[17]
  Reduction: 72%
[18]
  Reduction: 29%
[19]
  Reduction: 58%
[20]
  Reduction: 33%
[21]
  Reduction: 26%
[22]
  Reduction: 22%
[23]
  Reduction: 69%
[24]
  Reduction: 60%
